Published values pooled from the literature.
Compare with care: the assays were run in different laboratories.
Read-out: cell growth or viability

Cc1nc(Nc2ncc(C(=O)Nc3c(C)cccc3Cl)s2)cc(N2CCN(CCO)CC2)n1
IC50 (BXPC-3; MTT): 46 nM

CN(C(=O)COC(=O)/C=C/c1cccc([N+](=O)[O-])c1)C1CCS(=O)(=O)C1 (centres unmarked)
IC50 (DLD-1; ATP luminescence; 48 h): 1600 nM

CC(=O)O[C@H]1C(=O)[C@@]2(C)[C@H]([C@H](OC(=O)c3ccccc3)[C@]3(O)C[C@H](OC(=O)[C@H](O)[C@@H](NC(=O)c4ccccc4)c4ccccc4)C(C)=C1C3(C)C)[C@]1(OC(C)=O)CO[C@@H]1C[C@@H]2O
IC50 (BXPC-3; fluorescence; 72 h): 4 nM

CCN(CC)CCCC(C)Nc1cnc(C(=O)Nc2cc(F)cc3cccnc23)cn1 (centres unmarked)
IC50 (BXPC-3; MTT): 7300 nM

COc1cc(Nc2nccc(-c3cnn4nc(OC)ccc34)n2)cc(C(F)(F)F)c1
IC50 (DLD-1; ATP luminescence): 530 nM

CNc1ncc2cc(-c3ccc(-c4cccc(C)n4)cc3Cl)c(=O)n(C[C@H]3OC[C@H](N)CO3)c2n1
IC50 (BXPC-3; MTT; 24 h): 20300 nM

Cc1nc(-c2cn3c(n2)-c2ccc(-c4cnn(C(C)(C)C(N)=O)c4)cc2OCC3)n(C(C)C)n1
IC50 (SW48; ATP luminescence; 96 h): 21.5 nM

CCN1CCN(c2ccc(Nc3cc(N(C)C(=O)Nc4c(Cl)c(OC)cc(OC)c4Cl)ncn3)cc2)CC1
IC50 (MFE-296; ATP luminescence; 96 h): 52.5 nM

Cc1cnc(NC2CCOCC2)nc1-n1cnc(C(=O)NC(CN)c2cc(F)cc(Cl)c2)c1 (centres unmarked)
IC50 (U-2973; MTS): 300 nM

C=C(C)[C@@H]1CC[C@]2(C(=O)O)CC[C@]3(C)[C@H](CC[C@@H]4[C@@]5(C)CC[C@H](O)C(C)(C)[C@@H]5CC[C@]43C)[C@@H]12
IC50 (DLD-1; 48 h): 20000 nM

COc1cccc2c1C(=O)c1c(O)c3c(c(O)c1C2=O)C[C@@](O)(C(=O)CO)C[C@@H]3O[C@H]1C[C@H](N)[C@H](O)[C@H](C)O1
IC50 (SK-MEL; neutral red; 48 h): 0.7 µg/mL

Cc1ccc2[nH]c(=O)c3cc(C(=O)NCCCN(C)Cc4ccccc4)sc3c2c1
IC50 (BXPC-3; MTT; 24 h): 10100 nM

CC(C)C[C@H](NC(=O)[C@H](Cc1ccccc1)NC(=O)c1cnccn1)B(O)O
IC50 (SK-N-FI; ATP luminescence): 13 nM

CCN1C(=O)N(c2c(F)c(OC)cc(OC)c2F)Cc2cnc3[nH]c(CN4CCOCC4)cc3c21
IC50 (MFE-296; ATP luminescence; 96 h): 56 nM
